ChEMBL document CHEMBL2074042, “beta-lactam antibiotics as substrates for OCTN2, an organic cation/carnitine transporter” (J Biol Chem, 2000)
Blank lines part the entries; values can stand above or below the compound they belong to.

Tests used:
Assay type in all cases: functional, cell-based
[1] = target: T1, Solute carrier family 15 member 2 (Rattus norvegicus) (UniProt Q63424); assay: TP_TRANSPORTER: inhibition of Gly-Sar uptake (Gly-Sar: 25 uM, Cefluprenam: 2500uM) in PEPT2-expressing HeLa cells
T1 sequence (whole entry): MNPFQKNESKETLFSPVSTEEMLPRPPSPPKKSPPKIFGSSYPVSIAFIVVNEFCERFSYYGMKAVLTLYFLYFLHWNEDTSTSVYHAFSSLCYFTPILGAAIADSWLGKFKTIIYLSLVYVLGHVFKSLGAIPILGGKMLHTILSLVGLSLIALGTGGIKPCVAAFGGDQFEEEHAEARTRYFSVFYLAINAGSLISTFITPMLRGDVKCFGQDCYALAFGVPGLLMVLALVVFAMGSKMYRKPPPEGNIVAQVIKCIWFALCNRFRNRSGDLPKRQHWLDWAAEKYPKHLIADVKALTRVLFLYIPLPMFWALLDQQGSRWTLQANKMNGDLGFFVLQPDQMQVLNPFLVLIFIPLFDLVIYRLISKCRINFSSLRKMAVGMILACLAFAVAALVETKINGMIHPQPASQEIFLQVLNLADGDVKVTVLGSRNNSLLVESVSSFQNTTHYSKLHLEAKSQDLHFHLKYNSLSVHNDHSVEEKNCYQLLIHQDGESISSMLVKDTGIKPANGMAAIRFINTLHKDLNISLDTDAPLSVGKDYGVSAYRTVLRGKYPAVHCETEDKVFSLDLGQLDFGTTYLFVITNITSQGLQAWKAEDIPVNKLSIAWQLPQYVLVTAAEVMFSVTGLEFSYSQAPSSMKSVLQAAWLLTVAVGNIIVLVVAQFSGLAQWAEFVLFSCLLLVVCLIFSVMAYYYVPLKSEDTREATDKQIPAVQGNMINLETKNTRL
Summary of the method: (§1)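 HeLa cells expressing rat PEPT2 cDNA. [14C]glycylsarcosine (25 μM) uptake for 5 min under an inward H+ gradient in Mes/Tris buffer, pH 6.0, with test compound at 2.5 mM. Vector-cell uptake subtracted. Results as percent of control, three independent measurements, mean ± S.E.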

[2] = target: T2, OCTN2 (organic cation/carnitine transporter 2) (Homo sapiens, UniProt O76082); assay: (§2) TP_TRANSPORTER: inhibition of Carnitine uptake (Carnitine: 0.02 uM, Cefluprenam: 2500 uM) in OCTN2-expressing HeLa cells; parameters: scale not given: the % may be the effect or the level left; conditions: probe carnitine (0.02 uM), read-out: Activity
T2 sequence (O76082 whole entry): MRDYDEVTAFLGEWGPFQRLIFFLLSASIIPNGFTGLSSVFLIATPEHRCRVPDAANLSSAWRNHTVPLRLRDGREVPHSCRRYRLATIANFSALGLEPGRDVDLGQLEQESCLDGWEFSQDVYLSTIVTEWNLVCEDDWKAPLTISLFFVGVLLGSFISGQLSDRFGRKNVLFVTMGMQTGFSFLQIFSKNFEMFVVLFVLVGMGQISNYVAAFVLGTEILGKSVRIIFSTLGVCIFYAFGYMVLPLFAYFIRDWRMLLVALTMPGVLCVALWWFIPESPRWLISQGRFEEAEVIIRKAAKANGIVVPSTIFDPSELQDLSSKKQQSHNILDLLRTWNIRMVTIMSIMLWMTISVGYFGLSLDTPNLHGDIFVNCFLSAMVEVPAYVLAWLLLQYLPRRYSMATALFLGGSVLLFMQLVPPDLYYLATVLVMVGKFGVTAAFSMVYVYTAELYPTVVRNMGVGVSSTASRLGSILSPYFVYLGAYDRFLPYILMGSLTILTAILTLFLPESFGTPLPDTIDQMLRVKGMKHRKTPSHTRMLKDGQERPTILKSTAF
Summary of the method: (§3)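 HeLa cells expressed human or rat OCTN2 cDNA by vaccinia virus/T7 system. [3H]carnitine (20 nM) uptake for 30 min at room temperature in Na+-containing Hepes/Tris buffer, pH 7.5, with β-lactam at 2.5 mM. Lysate radioactivity counted. Endogenous activity from vector-only cells subtracted. Four measurements from two transfections.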

[3] = target: T3, OCTN2 (organic cation/carnitine transporter 2) (Rattus norvegicus, UniProt O70594); assay: as §2; parameters: scale not given: the % may be the effect or the level left; conditions: human, probe carnitine (0.02 uM), read-out: Activity; summary of the method: as §3
T3 sequence (O70594 whole entry): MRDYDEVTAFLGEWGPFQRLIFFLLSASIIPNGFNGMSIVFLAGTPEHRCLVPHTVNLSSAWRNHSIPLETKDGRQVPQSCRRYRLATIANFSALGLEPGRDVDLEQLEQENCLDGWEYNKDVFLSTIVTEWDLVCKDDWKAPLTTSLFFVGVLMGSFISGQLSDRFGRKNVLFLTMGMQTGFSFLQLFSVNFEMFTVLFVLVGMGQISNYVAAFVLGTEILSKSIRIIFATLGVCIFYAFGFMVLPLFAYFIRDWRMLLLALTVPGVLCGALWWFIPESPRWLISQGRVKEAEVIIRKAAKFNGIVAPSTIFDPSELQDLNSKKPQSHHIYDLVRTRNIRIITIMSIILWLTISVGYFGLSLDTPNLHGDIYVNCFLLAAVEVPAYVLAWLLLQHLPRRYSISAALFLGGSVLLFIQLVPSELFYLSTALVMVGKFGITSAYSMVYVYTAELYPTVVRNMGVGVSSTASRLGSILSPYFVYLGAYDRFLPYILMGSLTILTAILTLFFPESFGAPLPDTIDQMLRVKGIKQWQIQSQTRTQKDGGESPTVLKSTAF

[4] = target: T4, Solute carrier family 15 member 1 (Homo sapiens) (UniProt P46059); assay: TP_TRANSPORTER: inhibition of Gly-Sar uptake (Gly-Sar: 50 uM, Cefluprenam: 2500uM) in PEPT1-expressing HeLa cells
T4 sequence (whole entry): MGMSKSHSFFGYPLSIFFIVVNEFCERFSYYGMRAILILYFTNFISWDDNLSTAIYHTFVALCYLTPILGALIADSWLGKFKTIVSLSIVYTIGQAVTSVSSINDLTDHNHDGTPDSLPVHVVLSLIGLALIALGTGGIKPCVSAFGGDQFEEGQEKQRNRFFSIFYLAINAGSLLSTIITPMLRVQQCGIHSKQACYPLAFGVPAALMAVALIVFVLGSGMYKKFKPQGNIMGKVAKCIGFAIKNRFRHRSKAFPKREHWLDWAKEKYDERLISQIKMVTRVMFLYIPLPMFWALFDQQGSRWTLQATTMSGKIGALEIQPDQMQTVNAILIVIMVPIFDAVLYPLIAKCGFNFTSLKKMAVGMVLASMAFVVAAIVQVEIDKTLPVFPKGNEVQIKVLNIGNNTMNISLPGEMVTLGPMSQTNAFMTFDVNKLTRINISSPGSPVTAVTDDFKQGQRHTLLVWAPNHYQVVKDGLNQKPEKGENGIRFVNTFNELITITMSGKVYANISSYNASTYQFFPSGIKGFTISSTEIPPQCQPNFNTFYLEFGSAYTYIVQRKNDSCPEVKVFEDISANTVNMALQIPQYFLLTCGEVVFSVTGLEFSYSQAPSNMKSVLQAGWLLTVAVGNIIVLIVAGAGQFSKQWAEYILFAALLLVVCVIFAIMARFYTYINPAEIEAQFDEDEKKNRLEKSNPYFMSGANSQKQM
Summary of the method: (§4)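 HeLa cells expressing human PEPT1 cDNA. [14C]glycylsarcosine (50 μM) uptake for 5 min in Mes/Tris buffer, pH 6.0, giving an H+ gradient, with test compound at 2.5 mM. Vector-transfected uptake subtracted. Percent of control, n=3, mean ± S.E.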

[5] = target: T5, Organic cation/carnitine transporter 2 (Rattus norvegicus, UniProt O70594); assay: (§5) TP_TRANSPORTER: inhibition of Carnitine uptake (Carnitine: 0.02 uM, Cefadroxil: 2500 uM) in OCTN2-expressing HeLa cells; conditions: human; summary of the method: as §3
T5 sequence (O70594 whole entry): T3 sequence (O70594 whole entry)

[6] = target: T6, Organic cation/carnitine transporter 2 (Homo sapiens, UniProt O76082); assay: as §5; summary of the method: as §3
T6 sequence (O76082 whole entry): T2 sequence (O76082 whole entry)

[7] = target: T6, Organic cation/carnitine transporter 2; assay: TP_TRANSPORTER: inhibition of Carnitine uptake (Carnitine: 0.02 uM, Cephalexin: 2500 uM) in OCTN2-expressing HeLa cells
[8] = target: T6, Organic cation/carnitine transporter 2; assay: TP_TRANSPORTER: inhibition of Carnitine uptake (Carnitine: 0.02 uM, Cefdinir: 2500 uM) in OCTN2-expressing HeLa cells
[9] = target: T6, Organic cation/carnitine transporter 2; assay: TP_TRANSPORTER: inhibition of Carnitine uptake (Carnitine: 0.02 uM, Cyclacillin: 2500 uM) in OCTN2-expressing HeLa cells
[10] = target: T3, OCTN2 (organic cation/carnitine transporter 2); assay: TP_TRANSPORTER: inhibition of Carnitine uptake (Carnitine: 0.02 uM, Cefepime: 2500 uM) in OCTN2-expressing HeLa cells; parameters: scale not given: the % may be the effect or the level left; conditions: human, probe carnitine (0.02 uM), read-out: Activity; summary of the method: as §3
[11] = target: T1, Solute carrier family 15 member 2 (Rattus norvegicus); assay: TP_TRANSPORTER: inhibition of Gly-Sar uptake (Gly-Sar: 25 uM, Cefepime: 2500uM) in PEPT2-expressing HeLa cells; summary of the method: as §1
[12] = target: T6, Organic cation/carnitine transporter 2; assay: TP_TRANSPORTER: inhibition of Carnitine uptake (Carnitine: 0.02 uM) in OCTN2-expressing HeLa cells
[13] = target: T4, Solute carrier family 15 member 1 (Homo sapiens); assay: TP_TRANSPORTER: inhibition of Gly-Sar uptake (Gly-Sar: 50 uM, Cefepime: 2500uM) in PEPT1-expressing HeLa cells; summary of the method: as §4

Activity [1]: is not an inhibitor [-]
activity at 2500 µM [2]: 74%
activity at 2500 µM [3]: 76%
Activity [4]: is not an inhibitor [-]
SMILES: CC[N+](C)(C/C=C/C1=C(C(=O)[O-])N2C(=O)[C@@H](NC(=O)/C(=N\OCF)c3nsc(N)n3)[C@H]2SC1)CC(N)=O (stereo partly drawn) [CEFLUPRENAM]

Activity [5]: is not an inhibitor [-]
Activity [6]: is not an inhibitor [-]
SMILES: CC1=C(C(=O)O)N2C(=O)[C@@H](NC(=O)[C@H](N)c3ccc(O)cc3)[C@H]2SC1 [CEFADROXIL]

Activity [7]: is not an inhibitor [-]
SMILES: CC1=C(C(=O)O)N2C(=O)[C@@H](NC(=O)[C@H](N)c3ccccc3)[C@H]2SC1 [CEPHALEXIN ANHYDROUS]

Activity [8]: is not an inhibitor [-]
SMILES: C=CC1=C(C(=O)O)N2C(=O)[C@@H](NC(=O)/C(=N\O)c3csc(N)n3)[C@H]2SC1 [CEFDINIR]

Activity [9]: is not an inhibitor [-]
SMILES: CC1(C)S[C@@H]2[C@H](NC(=O)C3(N)CCCCC3)C(=O)N2[C@H]1C(=O)O [CYCLACILLIN]

activity at 2500 µM [10]: 28%
Activity [11]: is not an inhibitor [-]
IC50 [12]: 1700 µM
Activity [13]: is not an inhibitor [-]
SMILES: CO/N=C(\C(=O)N[C@@H]1C(=O)N2C(C(=O)[O-])=C(C[N+]3(C)CCCC3)CS[C@H]12)c1csc(N)n1 [CEFEPIME]
